Here are results for 1 molecule from ChEMBL document CHEMBL1140384, “Synthesis and structure-activity relationships of suramin-derived P2Y11 receptor antagonists with nanomolar potency” (J Med Chem, 2005).

For one assay, the target named is T1, P2X purinoceptor 1 (Homo sapiens, UniProt P51575).
T1 sequence (P51575 whole entry): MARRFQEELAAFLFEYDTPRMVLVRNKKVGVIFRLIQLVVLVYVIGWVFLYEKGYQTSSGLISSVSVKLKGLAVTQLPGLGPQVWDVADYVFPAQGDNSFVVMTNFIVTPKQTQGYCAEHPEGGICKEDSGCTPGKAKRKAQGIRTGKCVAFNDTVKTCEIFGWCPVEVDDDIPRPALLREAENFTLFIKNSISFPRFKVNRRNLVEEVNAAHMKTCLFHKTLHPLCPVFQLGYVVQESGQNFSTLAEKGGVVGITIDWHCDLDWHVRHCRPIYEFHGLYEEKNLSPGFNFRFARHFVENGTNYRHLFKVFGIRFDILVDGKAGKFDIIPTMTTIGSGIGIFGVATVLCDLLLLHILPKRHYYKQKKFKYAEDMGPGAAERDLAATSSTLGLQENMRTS
Briefly: Inhibitory concentration against human P2X purinoceptor 1 expressed in Xenopus laevis oocytes. Type of assay: functional, cell-based, Oocyte. An outline of the steps:
(§1)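 Two-electrode voltage clamp on Xenopus laevis oocytes expressing recombinant rat or human P2X subtypes, recording receptor-mediated currents. IC50 values came from nonlinear least-squares Hill fits to pooled concentration-inhibition data; mean ± SEM from at least three experiments.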

The target in another assay is P2Y purinoceptor 1 (Homo sapiens, UniProt P47900). Briefly: Inhibitory concentration against P2Y purinoceptor 1 expressed in 1321N1 astrocytoma Cells; (n=3).
The target in the next assay is T2, P2X purinoceptor 3 (Rattus norvegicus, UniProt P49654).
T2 sequence (P49654 whole entry): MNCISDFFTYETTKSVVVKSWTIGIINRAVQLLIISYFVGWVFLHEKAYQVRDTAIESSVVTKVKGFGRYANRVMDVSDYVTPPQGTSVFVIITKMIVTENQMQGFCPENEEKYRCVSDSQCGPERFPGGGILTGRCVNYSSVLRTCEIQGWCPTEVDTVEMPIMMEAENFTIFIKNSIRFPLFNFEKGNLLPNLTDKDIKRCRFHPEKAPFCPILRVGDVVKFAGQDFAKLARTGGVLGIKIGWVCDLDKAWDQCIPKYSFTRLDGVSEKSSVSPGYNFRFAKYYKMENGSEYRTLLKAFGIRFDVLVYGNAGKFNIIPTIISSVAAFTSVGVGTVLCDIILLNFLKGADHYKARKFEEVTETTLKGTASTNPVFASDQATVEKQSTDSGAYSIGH
Briefly: Inhibitory concentration against rat P2X purinoceptor 3 expressed in Xenopus laevis oocytes. Type of assay: functional, cell-based, Oocyte. In a few lines:
as §1

The target in another assay is T3, P2X purinoceptor 7 (Rattus norvegicus, UniProt Q64663).
T3 sequence (Q64663 whole entry): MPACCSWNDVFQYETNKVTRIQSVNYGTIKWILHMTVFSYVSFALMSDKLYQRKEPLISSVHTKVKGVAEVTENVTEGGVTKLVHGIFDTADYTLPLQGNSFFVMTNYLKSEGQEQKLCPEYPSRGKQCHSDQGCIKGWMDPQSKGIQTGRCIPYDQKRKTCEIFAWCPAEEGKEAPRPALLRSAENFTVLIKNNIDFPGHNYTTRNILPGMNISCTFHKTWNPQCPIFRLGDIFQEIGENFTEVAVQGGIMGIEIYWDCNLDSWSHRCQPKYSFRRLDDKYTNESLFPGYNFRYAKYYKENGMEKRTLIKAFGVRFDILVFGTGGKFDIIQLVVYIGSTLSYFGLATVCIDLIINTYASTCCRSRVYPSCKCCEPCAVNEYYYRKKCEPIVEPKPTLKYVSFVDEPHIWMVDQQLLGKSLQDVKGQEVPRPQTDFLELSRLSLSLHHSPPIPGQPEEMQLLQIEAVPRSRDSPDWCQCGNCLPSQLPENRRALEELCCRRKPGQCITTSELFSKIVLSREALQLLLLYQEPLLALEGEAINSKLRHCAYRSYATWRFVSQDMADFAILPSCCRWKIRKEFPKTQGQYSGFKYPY
Kind of assay: Inhibitory concentration against rat P2X purinoceptor 7 expressed in Xenopus laevis oocytes. Type of assay: functional, cell-based, Oocyte. In a few lines:
as §1

Assay [1] deals with T4, P2Y purinoceptor 11 (Homo sapiens) (UniProt Q96G91).
T4 sequence (whole entry): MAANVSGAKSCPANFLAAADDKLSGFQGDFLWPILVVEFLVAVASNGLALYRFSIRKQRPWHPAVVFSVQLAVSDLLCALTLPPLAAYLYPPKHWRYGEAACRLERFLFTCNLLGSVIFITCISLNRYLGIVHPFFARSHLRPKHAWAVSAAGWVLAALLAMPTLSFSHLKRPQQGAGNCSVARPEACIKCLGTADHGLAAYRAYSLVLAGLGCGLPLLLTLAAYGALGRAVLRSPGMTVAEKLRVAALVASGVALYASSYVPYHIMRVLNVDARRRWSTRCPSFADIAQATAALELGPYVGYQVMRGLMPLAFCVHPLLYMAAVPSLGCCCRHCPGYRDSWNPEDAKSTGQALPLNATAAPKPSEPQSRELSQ
Briefly: Relative potency was measured against P2Y purinoceptor 11. It is filed as functional.

What is called IC50 is the concentration that gives 50% inhibition.

P2Y purinoceptor 1, sequence (P47900 whole entry): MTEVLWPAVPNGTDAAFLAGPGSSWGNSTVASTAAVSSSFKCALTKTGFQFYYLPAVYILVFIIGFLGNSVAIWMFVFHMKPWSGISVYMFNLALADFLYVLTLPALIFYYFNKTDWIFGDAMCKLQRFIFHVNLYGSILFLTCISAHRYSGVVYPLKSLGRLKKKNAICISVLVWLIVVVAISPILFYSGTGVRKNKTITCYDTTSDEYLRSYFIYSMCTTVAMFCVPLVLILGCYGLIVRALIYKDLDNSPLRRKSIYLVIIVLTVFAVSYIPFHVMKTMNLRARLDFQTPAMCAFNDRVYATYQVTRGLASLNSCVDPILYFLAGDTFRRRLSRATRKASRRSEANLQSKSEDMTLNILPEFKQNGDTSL

As to `O=C(Nc1cccc(C(=O)Nc2cc(C(=O)Nc3ccc(S(=O)(=O)O)c4cc(S(=O)(=O)O)cc(S(=O)(=O)O)c34)ccc2F)c1)Nc1cccc(C(=O)Nc2cc(C(=O)Nc3ccc(S(=O)(=O)O)c4cc(S(=O)(=O)O)cc(S(=O)(=O)O)c34)ccc2F)c1`, the IC50 is 0.0631 µM on P2X purinoceptor 1, 1820 µM against P2Y purinoceptor 1, 0.776 µM against P2X purinoceptor 3 and more than 3.16 µM at P2X purinoceptor 7. Moreover, in assay [1], the Rel potency amounted to 100.
